High-throughput results as filed in PubChem BioAssay.
CHOP inhibitor – CHOP inhibition in unfolded protein response | CHO-K1 CHOP-promoter luciferase, tunicamycin-induced, 15-18 h | inhibition, % at 10 µM | 220,000 compounds, 3.8% hits | AID 2732;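 active = compounds that reduced the stress-induced luciferase reporter signal by more than about 70% of percent inhibition, limit read from the data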
NR3A LBD binder – modulators (binders) of human NR3A ligand-binding domain | NR3A LBD differential scanning fluorimetry, Tm shift; 0% = protein alone, 100% = glycine-bound protein | Tm shift relative to glycine control, % at 25 µM | 340,000 compounds, 2.5% hits | AID 1259313;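 active = melting temperature shift of at least 10% of the positive control shift, at one fixed dose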
Beta cell apopt – beta cell apoptosis inhibition; protection from apoptosis, % (test concentration not listed); INS-1E cytokine-induced death, ATP luminescence, 48 h; percent of positive-control rescue, neutral wells zero; AID 435005; 300,000 compounds, 0.8% hits;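 active = Every replicate reaches about 75%, or at least half do and their mean reaches it too, limit read from the data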;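 also: higher means more ATP so stronger rescue from cytokine killing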
PREPL inhibitor – inhibitors of human prolyl oligopeptidase-like enzyme PREPL. Q4J6C6. recombinant PREPL, fluorescence polarization activity-based probe. inhibition, % at 5.96 µM. 320,000 compounds, 0.68% hits; in the data active = inhibition above about 43%
Target sequence (Q4J6C6 whole entry, looked up): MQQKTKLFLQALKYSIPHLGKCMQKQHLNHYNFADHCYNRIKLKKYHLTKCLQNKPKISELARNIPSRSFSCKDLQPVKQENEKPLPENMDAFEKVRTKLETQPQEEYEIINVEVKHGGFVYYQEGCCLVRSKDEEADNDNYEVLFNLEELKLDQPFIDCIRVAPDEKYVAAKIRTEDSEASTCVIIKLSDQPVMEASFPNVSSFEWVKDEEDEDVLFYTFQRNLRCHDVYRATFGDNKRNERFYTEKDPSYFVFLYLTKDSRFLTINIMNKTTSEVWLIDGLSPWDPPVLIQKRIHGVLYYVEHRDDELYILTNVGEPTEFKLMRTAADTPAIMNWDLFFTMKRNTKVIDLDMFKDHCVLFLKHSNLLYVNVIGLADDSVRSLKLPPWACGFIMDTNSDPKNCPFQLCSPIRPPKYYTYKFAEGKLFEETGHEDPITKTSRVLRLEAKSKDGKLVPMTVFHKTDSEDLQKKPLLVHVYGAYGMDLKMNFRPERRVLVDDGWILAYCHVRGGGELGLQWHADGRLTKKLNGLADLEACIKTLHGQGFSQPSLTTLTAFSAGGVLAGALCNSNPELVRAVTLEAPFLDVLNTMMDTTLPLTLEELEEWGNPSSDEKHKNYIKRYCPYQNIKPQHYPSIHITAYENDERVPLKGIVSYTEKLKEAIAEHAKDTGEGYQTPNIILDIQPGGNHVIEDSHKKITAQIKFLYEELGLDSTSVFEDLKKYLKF
T cruzi inh – blocks replication of Trypanosoma cruzi; T. cruzi beta-gal in NIH3T3, luminescence, 90 h; inhibition, % (test concentration not listed); 300,000 compounds, 1.4% hits; AID 1885;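 active = mean inhibition across valid replicates above about 55%, limit read from the data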;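 also: signal also drops with host cell toxicity which is not excluded here; higher percent means less beta-gal luminescence so fewer parasites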
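System: mouse NIH/3T3 fibroblasts infected with β-gal-expressing T. cruzi Tulahuen C4 / Input: NIH/3T3 cells, 5,000 per well / Buffer or medium: Low-serum DMEM with 2% FBS / Probe or stimulus: 5000 reporter trypomastigotes per well / Schedule: ≥90 h infection period, 3 h prior cell attachment / Measured by: GalScreen luminescence, 60 min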
CSC inhib – blocks cancer stem cells | inhibition, % at 7.5 µM | 300,000 compounds, 1.1% hits | cancer stem cell-like cells viability, luminescence | AID 2717; in the data active = inhibition above about 75%; tested in HMLE shEcad cells
Hits are given with their value; - = inactive; ? = inconclusive; . = no result shown. An excerpt weighted towards active compounds, which were near 6.7% of everything screened.

SMILES	CHOP inhibitor	NR3A LBD binder	Beta cell apopt	PREPL inhibitor	T cruzi inh	CSC inhib
Cc1ccc(CN2CCN(C(=O)C3CCCO3)CC2)cc1 (centres undefined)	-	-	-	-	-	-
CCN1CCN(c2ccc(S(=O)(=O)N3CCOCC3)cc2NC(=O)c2ccc(Cl)s2)CC1	.	-	-	-	69	-
CN(c1nc(-c2ccc(Br)cc2)cs1)C1CCS(=O)(=O)C1 (centres undefined)	-	-	-	-	-	-
COc1cc(/C=N\Nc2ccc([N+](=O)[O-])cc2)ccc1OCC(=O)Nc1ccc(C)c(C)c1	78	17	.	.	-	.
C#CCn1cc(/C=N/NC(=O)c2cc3ccccc3o2)c2ccccc21	-	13	-	-	-	-
N#CC1=C(N)NC(SCc2ccccc2)=C(C#N)C12CCCC2	-	-	-	-	-	78
O=C(O)Cn1cnc2c(OCc3ccccc3)ncnc21	.	-	-	-	.	.
O=C(COC(=O)c1ccco1)c1ccccc1	.	-	-	-	-	-
O=C(COc1ccc2c(c1)CCC2)N1CCN(c2cccc(C(F)(F)F)c2)CC1	86	-	-	-	-	-
COc1ccc(/C=C/C(=O)N(CC(C)C)CC(C)C)cc1Br	84	-	-	-	.	-
C=C(C(=O)c1ccccc1)C(CC(=O)c1ccccc1)c1ccccc1 (centres undefined)	-	-	-	-	-	?
c1ccc(C2=Nc3cccnc3C(c3ccccc3)=NN2)cc1	-	-	-	-	-	-
Cc1ncoc1C(=O)NC1CCCc2c1cnn2-c1ccc(C(C)(C)C)cc1 (centres undefined)	.	-	.	.	-	.
CNC(=S)Nc1ccc(N2CCN(c3ccc(C(F)(F)F)cn3)CC2)nc1	-	-	-	-	-	-
Cc1ccccc1/C=c1\s/c(=C\C(=O)C(C)(C)C)[nH]c1=O	82	-	-	-	-	-
COc1cc(/C=C/C(=O)OCC(=O)NCc2ccco2)ccc1O	.	-	-	-	-	.
COc1ccc2[nH]c3c(NCCC4=CCCCC4)ncnc3c2c1	71.9	-	.	.	87.2	.
Cc1cc(NC(=O)CSC2=NCCS2)no1	-	-	-	-	-	-
N/C(=N\OCc1ccc([N+](=O)[O-])cc1)c1ccccn1	83	-	-	-	-	-
COc1cccc(/C=N/NC(=O)c2cc3c(OC)cccc3[nH]2)c1O	92	-	.	-	-	.
Cc1ccc(S(=O)(=O)c2cc3c(=O)n4cccc(C)c4nc3n(Cc3ccncc3)c2=N)cc1	.	11	-	-	-	-
CCCOc1ccc(C(=O)NCCC(=O)NCCCC(=O)O)cc1	-	-	-	-	-	-
O=C(Nc1ccc(F)cc1)NC1CCN(Cc2ccccc2)CC1	-	-	-	-	60	-
CC(=O)Nc1ccc(C(=O)NCC2(N3CCCCC3)CCCCC2)cc1	.	-	-	-	-	-
CC(C)NC(=S)N/N=C/C1=CCC2CC1C2(C)C (centres undefined)	72	-	-	-	-	-
SMILES	CHOP inhibitor	NR3A LBD binder	Beta cell apopt	PREPL inhibitor	T cruzi inh	CSC inhib
CCC1C(=O)C[C@H]2CCN3C(=O)CCCC1C23 (some centres undefined)	.	-	.	.	.	.
Cc1ccc(CNC(=O)C2(NC(=O)Nc3ccc(C)cc3)CCCCC2)cc1	79	-	.	-	-	.
COc1ccc(CNC(=O)CCc2ccc(S(=O)(=O)N3CCCCCC3)cc2)cc1OC	.	-	.	.	.	.
O=C(CSc1ncn(-c2ccccc2)n1)Nc1ccc2c(c1)OCO2	-	13	-	-	-	-
Nc1ccc(NC(=S)Nc2ccccc2)cc1	-	25	-	.	-	-
Cc1ccc(NCN2C(=O)C(=O)c3ccccc32)nc1	-	13.1	-	-	-	-
Cc1cc(C)cc(NC(=S)N2CCN(S(=O)(=O)c3ccccc3)CC2)c1	.	-	-	.	.	-
CC(=O)Nc1ccc(S(=O)(=O)c2cc(O)ccc2O)cc1	.	-	.	.	-	.
Cc1cc(Sc2ccc([N+](=O)[O-])cn2)ccc1Br	.	-	-	-	-	-
COc1ccc(/C=N/NC(=O)c2cc(C34CC5CC(CC(C5)C3)C4)[nH]n2)cc1OC	-	-	-	-	-	-
Cc1ccsc1/C=N/Nc1cccc(C(=O)O)c1	89	20	-	-	-	-
